Screening results: PubChem BioAssay, several laboratories
NPR1 activator: GC-A (human) enzyme activation. HEK293 GC-A cells, cGMP TR-FRET, EC30 ANP; 0% at EC30 ANP, 100% saturating ANP. activation, % at 10 µM. hit rate 0.14% among 370,000. AID 1671463; in the data active = activation above about 40%
Target sequence (P16066 whole entry, looked up): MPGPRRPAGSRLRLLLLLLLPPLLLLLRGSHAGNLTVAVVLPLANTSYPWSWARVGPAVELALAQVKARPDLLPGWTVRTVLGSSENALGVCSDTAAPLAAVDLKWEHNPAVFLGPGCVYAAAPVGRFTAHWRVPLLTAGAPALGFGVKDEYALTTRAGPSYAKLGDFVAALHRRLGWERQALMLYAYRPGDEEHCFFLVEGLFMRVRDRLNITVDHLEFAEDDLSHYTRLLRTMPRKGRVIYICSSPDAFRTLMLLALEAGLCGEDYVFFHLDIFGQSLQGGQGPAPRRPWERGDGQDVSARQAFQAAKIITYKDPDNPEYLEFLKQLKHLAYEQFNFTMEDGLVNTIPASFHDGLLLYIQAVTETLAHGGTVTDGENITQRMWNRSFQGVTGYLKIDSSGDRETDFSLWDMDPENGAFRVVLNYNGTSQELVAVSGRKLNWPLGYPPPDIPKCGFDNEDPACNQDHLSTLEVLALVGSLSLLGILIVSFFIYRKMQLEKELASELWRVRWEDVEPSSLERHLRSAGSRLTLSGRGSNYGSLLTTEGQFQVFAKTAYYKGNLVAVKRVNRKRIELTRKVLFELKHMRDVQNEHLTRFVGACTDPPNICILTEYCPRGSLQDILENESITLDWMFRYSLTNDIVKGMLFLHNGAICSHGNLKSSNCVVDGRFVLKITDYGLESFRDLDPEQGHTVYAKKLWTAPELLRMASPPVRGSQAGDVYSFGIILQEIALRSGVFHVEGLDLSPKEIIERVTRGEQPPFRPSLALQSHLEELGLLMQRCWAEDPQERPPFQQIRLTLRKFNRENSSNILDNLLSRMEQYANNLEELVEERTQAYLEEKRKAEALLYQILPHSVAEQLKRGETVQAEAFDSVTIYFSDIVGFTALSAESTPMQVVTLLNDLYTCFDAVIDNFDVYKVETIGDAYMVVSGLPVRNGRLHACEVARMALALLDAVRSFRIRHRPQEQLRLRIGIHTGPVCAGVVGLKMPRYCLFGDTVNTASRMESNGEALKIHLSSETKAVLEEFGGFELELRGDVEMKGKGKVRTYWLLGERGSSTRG
NPR2 activator: GC-B (human) receptor activation; P20594; HEK293-GC-B cells, CNP EC30, cGMP TR-FRET; 0% at EC30 CNP, 100% saturating CNP; activation, % at 10 µM; hit rate 0.11% among 370,000; AID 1920062;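 active = activation at 10 µM reaching about 35% in either raw or pattern-adjusted values, limit read from the data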
GalR3 antagonist: human GalR3 antagonism | O60755 | HEK293 GalR3-CNG cAMP membrane potential fluorescence; galR3 body fused to GalR1 C-terminus | inhibition, % at 3 µM | hit rate 0.44% among 360,000 | AID 651719;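 active = inhibition above the screen-wide average plus 3 SD, cut at about 13% in these data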;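 note: forskolin and galanin both at EC90 stimulate the cells; cAMP rise reported by CNG channel membrane potential dye signal; 0% = forskolin plus galanin with DMSO and 100% = forskolin alone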
Arrestin-AP2 inh: human beta-arrestin and AP2 interaction inhibition | FITC-arrestin peptide / GST-AP2 beads, flow cytometry; AP2 beta2 appendage carries R879A mutation | inhibition, % at 10 µM | hit rate 0.31% among 340,000;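 active = inhibition above a set limit, near 3 SD of compounds lacking own fluorescence, cut at about 54% in these data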;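 note: plate controls were DMSO wells for no effect and 5 µM unlabelled arrestin peptide for full effect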
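System: GST-tagged AP2 beta2-adaptin appendage (R879A) on 4 µm glutathione beads / Reagent: FITC-arrestin peptide, 50 nM / Detection: HyperCyt-sampled flow cytometry, FL1 channel, ex 488/em 535 nm / Timing: 12 min plus 1 h, RT / Buffer or medium: PBS plus Tween 20 (0.05%) and BSA (0.1%)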
Numbers without * were called inactive. Compounds with a hit are over-represented: about 0.94% of the library has one in this group of screens.

`Clc1ccc(-c2nc3cnccn3c2Nc2ccc3c(c2)OCO3)cc1` gave NPR1 activator 40.9*, NPR2 activator 39.5* and Arrestin-AP2 inh 10.5.
For COC(=O)[C@]12C[C@H](CC(=O)NCc3ccc(OC)c(OC)c3)C(=O)N(CCc3ccc(OC)c(OC)c3)C1=C[C@H](C1CCCC1)O[C@@H]2C the results were NPR1 activator 4.3 and NPR2 activator -4.6.
Screening C=CCNC(=O)/C(C#N)=C/c1c(C)nn(-c2ccc(Cl)cc2)c1Cl returned NPR1 activator 46.3*, NPR2 activator 3.8, GalR3 antagonist -2.5 and Arrestin-AP2 inh 11.6.
`Cc1ccc(NC(=O)N2CCC(c3nc4ccc(Cl)cc4[nH]3)CC2)cc1F` gave NPR1 activator -6.7 and NPR2 activator -2.8.
Screening CCC(CO)Oc1cc(NCc2ccccc2)c2ncn(C(C)C)c2c1 (centres undefined) returned NPR1 activator 2.1, NPR2 activator 1.6, GalR3 antagonist -4.1 and Arrestin-AP2 inh -2.8.
`CC(=O)Nc1cccc(C(=O)/C=C/c2ccc(/C=C/C(=O)c3cccc(NC(C)=O)c3)cc2)c1` gave NPR1 activator 2.1, NPR2 activator -4.7 and GalR3 antagonist 0.3.
Screening COC(=O)CN1C(=O)N/C(=C/c2ccc(OC)cc2)C1=O returned NPR1 activator -5.5, NPR2 activator -3.6, GalR3 antagonist -3.1 and Arrestin-AP2 inh -1.2.
COc1ccc(C2CC(=O)C(c3ccc(F)cc3)=CN2Cc2ccccc2)cc1 (centres undefined) was read as NPR1 activator -2.8, NPR2 activator -4.4 and GalR3 antagonist -10.9.
Screening Cc1cccc2c(=O)n3c(cc12)-c1[nH]c2ccccc2c1CC3 returned NPR1 activator 37.8, NPR2 activator 35.2*, GalR3 antagonist -4.1 and Arrestin-AP2 inh -12.5.
`CCN(CC)S(=O)(=O)c1cccc(NC(=O)COC(=O)c2cc(C)oc2C)c1` gave NPR1 activator 2.1, NPR2 activator 2.3, GalR3 antagonist -2.6 and Arrestin-AP2 inh 17.8.
Screening O=S(=O)(c1ccc(Br)s1)N1CCC(c2nc3ccccc3o2)CC1 returned NPR1 activator -6.3 and NPR2 activator -8.8.
Screening O=C(NCc1ccccc1)[C@@H]1CCCN1C(=O)[C@H]1CCCN1C(=O)c1cccs1 returned NPR1 activator 5.5, NPR2 activator -2.4 and GalR3 antagonist -5.2.
Screening COc1ccc(-c2nc3ncccn3c2Nc2ccc3c(c2)OCCO3)cc1 returned NPR1 activator 45.9*, NPR2 activator 43.2*, GalR3 antagonist -3.5 and Arrestin-AP2 inh 21.0.
Cc1c(N=C2N=C(NC(=O)c3cccs3)c3ccccc32)c(=O)n(-c2ccccc2)n1C was read as NPR1 activator 79.6*, NPR2 activator -3.8, GalR3 antagonist -6.9 and Arrestin-AP2 inh 13.8.
For C[C@@H](NC(=O)c1ncn2c1c(=O)[nH]c1ccc(Br)cc12)c1ccccc1 the results were NPR1 activator 20.3, NPR2 activator 39.8* and GalR3 antagonist 0.8.
`O=C(CCN1CCOCC1)c1ccc(Cl)cc1` gave NPR1 activator 58.0*, NPR2 activator -4.4, GalR3 antagonist 0.7 and Arrestin-AP2 inh 16.6.
CN1CCN(C2=C(Cl)C(=O)c3ccccc3C2=O)CC1 was read as NPR1 activator 2.9, NPR2 activator -5.4, GalR3 antagonist -5.1 and Arrestin-AP2 inh 41.0.
Screening CCCOc1ccc(C(=O)NNC(=S)NC(=O)CC)cc1 returned NPR1 activator 3.5, NPR2 activator 63.6*, GalR3 antagonist -3.0 and Arrestin-AP2 inh -6.4.
`Cc1nn(-c2ccc(Cl)cc2)c(Cl)c1/C=C(\C#N)C(N)=O` gave NPR1 activator 48.7*, NPR2 activator 5.2, GalR3 antagonist 0.8 and Arrestin-AP2 inh -6.9.
O=C1NC(Cc2ccc(O)cc2)c2nc3ccc(Cl)cc3c(=O)n2-c2cc3ccccc3cc21 (centres undefined) was read as NPR1 activator -0.7, NPR2 activator 56.6* and GalR3 antagonist -6.5.
Cc1ccc(CNc2nc(C)nc3sc4c(c23)CCC4)cc1 was read as NPR1 activator 40.3*, NPR2 activator 45.2*, GalR3 antagonist -8.4 and Arrestin-AP2 inh 19.2.
COCCN(Cc1ccc(C)cc1)C(=O)[C@H]1O[C@@H](n2cnc(C(N)=O)n2)[C@H](O)[C@@H]1O was read as NPR1 activator -0.4, NPR2 activator 3.2 and GalR3 antagonist -7.2.
`COc1ccc(N)cc1CN1CCN(c2ncc(Cc3ccccc3)cn2)CC1` gave NPR1 activator -5.4, NPR2 activator -3.8 and GalR3 antagonist -5.7.
Oc1ccc(-c2[nH]ncc2-c2ccc(Cl)cc2)c(O)c1 was read as NPR1 activator 49.4*, NPR2 activator -3.2, GalR3 antagonist -4.7 and Arrestin-AP2 inh -10.0.
`O=C(CCN1CCCCCC1)c1ccccc1` gave NPR1 activator 71.3*, NPR2 activator -1.2, GalR3 antagonist -2.1 and Arrestin-AP2 inh -0.2.
O=C(CN1C(=O)CCSc2ccccc21)Nc1ccc(Cl)cc1 was read as NPR1 activator 1.0 and NPR2 activator -2.5.
OC(c1ccccc1)(c1ccccc1)C1CCN(CCCOc2cccnc2)CC1 was read as NPR1 activator -1.6, NPR2 activator -2.8 and GalR3 antagonist -0.3.
`COc1cc2c(cc1NC(=O)COC(=O)[C@@H](NS(=O)(=O)c1ccccc1)C(C)C)oc1ccccc12` gave NPR1 activator 1.3, NPR2 activator 1.3, GalR3 antagonist -9.0 and Arrestin-AP2 inh -4.8.
`Oc1ccc(-c2[nH]ncc2-c2ccc(Br)cc2)c(O)c1` gave NPR1 activator 66.6*, NPR2 activator 0.2, GalR3 antagonist -6.3 and Arrestin-AP2 inh 4.0.
COc1ccc(S[C@]2(C(=O)N3CCN(c4ncccn4)CC3)CC(=O)N(C(=O)Nc3ccc(C)c(Cl)c3)[C@@H]2c2ccc(OC)cc2)cc1 was read as NPR1 activator 3.4 and NPR2 activator 2.2.
`COc1ccc(NC(=O)c2cc(-c3cc(F)ccc3OC)n[nH]2)c(C)c1` gave NPR1 activator 55.4*, NPR2 activator 70.7* and GalR3 antagonist -7.8.
For COc1ccc(OC)c(S(=O)(=O)N2CCCCC2C(=O)N2CCN(c3ccc(F)cc3)CC2)c1 (centres undefined) the results were NPR1 activator -2.2 and NPR2 activator -2.3.
For CCN1C(=O)/C(=C/c2ccc(C)s2)NC1=S the results were NPR1 activator 34.6, NPR2 activator 38.0*, GalR3 antagonist 5.6 and Arrestin-AP2 inh -7.8.
C#CCOCCOCCOCCNc1nc(N2CCN(C(=O)[C@H]([C@@H](C)CC)n3cc(CCCCN)nn3)CC2)nc(N2CCN(C(=O)[C@H](C)n3cc(CCC(=O)O)nn3)CC2)n1 was read as NPR1 activator 2.7, NPR2 activator 53.0*, GalR3 antagonist -5.7 and Arrestin-AP2 inh -0.4.
Screening O=C(NCC1CC1)c1ccc(Nc2nc3ccc(Br)cc3[nH]2)cc1 returned NPR1 activator 8.6, NPR2 activator 6.7, GalR3 antagonist -2.9 and Arrestin-AP2 inh -8.9.
